In the library only some 3.3% were active in any assay of this set; here they are far more common.
AHR activator: AHR activators, primary screen, cell-based, luminescence, luciferase reporter, human; Aryl hydrocarbon receptor (Homo sapiens), P35869; AHR-responsive luciferase reporter cells; activation, % at 5 µM; 320,000 tested, 2.5% active; AID 2796, 2010; in the data active means activation above about 47%;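 further: 0% = vehicle wells and 100% = reference agonist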
STAT3 act: IL-6 driven STAT3 reporter potentiators, primary screen, U3A cells, luciferase, luminescence, MLSCN library. activation (% of control), % at 5.6 µM. IL-6 STAT3-luciferase reporter; 100% = signal with IL-6 EC80 alone. 190,000 tested, 0.91% active;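 active means activation above the screen-wide mean of compound activation plus 3 SD, cut at about 130% in these data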;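 further: 0% = background luminescence of wells with medium and substrate only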
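Detection: reporter luminescence signal / Assay system: STAT1-lacking human U3A cells, STAT3 luciferase reporter / Incubation: compound pre-incubation 1 h before IL-6, then 6 h stimulation at 37 °C / Control set: IL-6-only high control / Read-out: % activation relative to IL-6 control / Probe or stimulus: Interleukin-6, 33 ng/mL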
ABCB6 inh MLPCN: ABCB6 transporter inhibitors, primary screen, K562-ABCB6 cells, flow cytometry, MLPCN library; 360,000 tested, 0.19% active; K562-ABCB6 porphyrin accumulation, 1 h; active compounds read low; fluorescence ratio to DMSO, % at 10 µM;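 active means fluorescence ratio to DMSO below 75%, the collection mean minus 3 SD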;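 further: signal is porphyrin accumulated inside mitochondria; 100% equals median channel fluorescence of DMSO control wells; lower ratio means ABCB6 inhibition with less porphyrin fluorescence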
GAA850 FXN act: FXN promoter activators, primary screen, cell-based, luciferase luminescence, HEK293 lucGAA850. HEK293 lucGAA850 FXN promoter luciferase reporter, 24 h; percent of 10 µM SAHA response. activation, % at 6 µM. 360,000 tested, 0.56% active. AID 540364, 2011;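 active means activation above the average of all compounds screened plus 3 SD, cutoff fixed separately per campaign, cut at about 7.5% in these data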;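 further: 0% = DMSO wells and 100% = 10 µM SAHA wells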
AHR act cf: AHR activators, confirmation, cell-based, luminescence, luciferase reporter, human; 2,300 tested, 87% active; activation, % at 9 µM; shares compounds with AHR activator; human cells, AHR-responsive luciferase reporter; AID 2845, 2010; in the data active means activation above about 49%;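 further: HepG2 hepatoma cells carrying a DRE-driven firefly luciferase reporter; 0% = vehicle wells and 100% = reference agonist wells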
PXR act counter: human PXR activators, counter-screen for AHR activator project, cell-based, luciferase luminescence. shares compounds with AHR activator. cell-based PXR reporter. activation, % at 11.6 µM. 2,300 tested, 88% active; in the data active means activation above about 11%;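 further: human hepatoma DPX-2 cells expressing full-length human PXR; 0% = DMSO and 100% = reference agonist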
Target sequence (O75469 whole entry, looked up): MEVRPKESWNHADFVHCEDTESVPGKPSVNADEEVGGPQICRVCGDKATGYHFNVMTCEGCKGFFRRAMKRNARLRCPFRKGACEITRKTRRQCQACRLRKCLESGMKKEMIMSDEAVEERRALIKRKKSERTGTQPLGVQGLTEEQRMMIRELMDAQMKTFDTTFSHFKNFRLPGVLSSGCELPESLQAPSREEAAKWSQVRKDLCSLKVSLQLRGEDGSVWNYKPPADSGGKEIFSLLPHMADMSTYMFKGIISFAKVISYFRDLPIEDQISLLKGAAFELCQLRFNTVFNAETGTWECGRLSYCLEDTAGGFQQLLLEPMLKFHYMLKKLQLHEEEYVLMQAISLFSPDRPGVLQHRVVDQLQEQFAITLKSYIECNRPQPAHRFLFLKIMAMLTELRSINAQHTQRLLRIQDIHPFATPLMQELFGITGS
The depositor's hits bear a star; . = no result shown.

SMILES | AHR activator | STAT3 act | ABCB6 inh MLPCN | GAA850 FXN act | AHR act cf | PXR act counter
CCN(c1ccccc1)S(=O)(=O)c1cccc(C(=O)NCC2(N(C)C)CCCCC2)c1 | -3.1 | . | 93.0 | -1.9 | . | .
CCOC(=O)c1sc(NS(=O)(=O)c2ccccc2)nc1C | 0.1 | 99.0 | 98.0 | -0.9 | . | .
Cc1noc(C(=O)Nc2ccc3c(c2)OCO3)c1Cl | 124.8* | 108.9 | 95.0 | 2.4 | 147.6* | 25.5*
Cc1[nH][nH]c(=O)c1C=Nc1ccc(C(F)(F)F)cc1 | 38.7 | 98.3 | 102.0 | -0.2 | . | .
CSCCC(NC(=O)c1ccccc1Cl)C(=O)NCC(c1ccc(F)cc1)N1CCOCC1 (stereo not drawn) | . | . | 103.0 | -0.9 | . | .
COc1ccc(/C=N/Nc2cc(C)nc3ccccc23)cc1 | 120.0* | . | 107.0 | -0.1 | 49.6* | .
CN(C)S(=O)(=O)c1ccc(N2CCCC2)c(C(=O)Nc2ccc(F)cc2F)c1 | 4.0 | . | 100.0 | 1.1 | . | .
Cc1ccc(OCCC(=O)OCC(=O)Nc2ccc(C)cc2Cl)cc1 | -0.9 | . | 95.0 | -0.1 | . | .
O=C1NCCOC(=O)[C@H](Cc2ccc(F)cc2)C/C=C\C[C@H]1CC(=O)N(CCO)Cc1ccccc1 | -1.0 | . | 100.0 | -0.6 | . | .
CN(C)C=Nc1ccc2nn(-c3ccccc3)nc2c1 | 109.2* | 85.7 | 95.0 | 3.1 | 116.7* | 17.3*
Cc1ccc2[nH]c3c(=O)n4c(nc3c2c1)SCC4 | 123.2* | 82.3 | 90.0 | -0.5 | 149.9* | 31.2*
CC(=O)c1c(C)[nH]c(C(=O)Nc2nccs2)c1C | 133.5* | 106.0 | 95.0 | -0.7 | 73.6* | 35.8*
COc1ccc(Cl)cc1NC(=O)C(OC)c1ccccc1 (stereo not drawn) | 101.2* | 95.8 | 98.0 | -2.7 | 96.6* | 47.3*
CCOc1ccccc1NC(=O)c1cnc2n(c1=O)CCS2 | 88.4* | 89.9 | 89.0 | 1.8 | 64.5* | 55.2*
CC12CCC(C(=O)O)(c3nc4cc([N+](=O)[O-])ccc4nc31)C2(C)C (stereo not drawn) | -0.1 | . | 97.0 | 2.1 | . | .
Nc1[nH]ncc1C(=O)Nc1cccc(C(F)(F)F)c1 | 90.7* | 99.0 | 109.0 | 1.8 | 50.5* | .
Fc1ccc(F)c(C2=NNC(=Nc3ccccc3F)SC2)c1 | 79.2* | 112.6 | 91.0 | 5.0 | 69.5* | 56.1*
O=C(Nc1cccnc1)Nc1ccc(F)c(Cl)c1 | 37.2 | 87.4 | 104.0 | 0.3 | . | .
COCCCN1C(=O)C(CC(=O)NCCc2ccccn2)CC(C(=O)N2CCCCCC2)=C1C (stereo not drawn) | . | . | 102.0 | . | . | .
Cc1cc(C)c(C)c(OCCn2ccnc2)c1 | 90.0* | . | 97.0 | -1.2 | 54.5* | 14.3*
COC(=O)c1sccc1NC(=O)c1c(C)noc1C | 0.5 | 98.5 | 108.0 | -0.9 | . | .
CCOc1ccccc1Nc1cc(C)c2cccc(C)c2n1 | 36.0 | . | 98.0 | 1.3 | . | .
O=C(Nc1ccc2c(c1)OCO2)Nc1ccc2c(c1)OCO2 | 106.0* | 97.6 | 99.0 | 4.5 | 44.8 | 28.2*
COc1cccc(Nc2ccc(-n3ccnc3)nn2)c1 | 81.0* | 107.7 | 93.0 | 2.2 | 79.1* | 16.2*
COc1ccccc1NC(=O)CCCCCN1C(=O)c2cccc3cccc(c23)C1=O | 85.5* | . | 94.0 | -1.2 | -3.5 | 55.5*
SMILES | AHR activator | STAT3 act | ABCB6 inh MLPCN | GAA850 FXN act | AHR act cf | PXR act counter
Cn1c(CNc2ccc(Cl)cc2)nnc1SCc1ccccc1 | 101.2* | 101.6 | 90.0 | 2.2 | 44.5 | 140.9*
CC(C)C[C@@]12C(=O)N(c3cccc(Cl)c3)C(=O)N1[C@H](c1ccc(Cl)cc1)[C@@H]1C(=O)N(C3CCCCC3)C(=O)[C@@H]12 | -0.2 | . | 101.0 | 4.8 | . | .
O=C(NC1CCCCC1)c1ccc(-c2cn[nH]c2)c2ccoc12 | . | . | 99.0 | 6.3 | . | .
CC(C(=O)NCC1CCCO1)N(C(=O)c1snc(C(N)=O)c1N)c1cccc(F)c1 (stereo not drawn) | 0.2 | 95.3 | 95.0 | -1.6 | . | .
CSc1nc2ccc(NS(=O)(=O)c3ccc4c(c3)OCCO4)cc2s1 | -2.1 | 100.2 | 124.0 | -0.1 | . | .
Cn1ccc2cc(NC(=O)Nc3cccnc3)ccc21 | 88.9* | . | 98.0 | 2.7 | 55.5* | 21.0*
O=C1Nc2ccccc2C1c1ncc(C(F)(F)F)cc1Cl (stereo not drawn) | 90.0* | . | 98.0 | 1.9 | 30.1 | 21.4*
N#CC(/C(=N/S(=O)(=O)c1cccs1)c1ccccc1)c1nc2ccccc2[nH]1 (stereo not drawn) | 1.6 | 101.4 | 97.0 | 1.6 | . | .
Cc1ccc2nc(SCC(=O)c3c[nH]c4ccccc34)[nH]c2c1 | 46.1 | 131.4 | 126.0 | 2.1 | . | .
